# Laboratory results taken from ChEMBL document CHEMBL4330069, “Boosting the efficacy of anti-MRSA β-lactam antibiotics via an easily accessible, non-cytotoxic and orally bioavailable FtsZ inhibitor” (Eur J Med Chem, 2019).
# Columns and labels:
# Assay type in all cases: functional
# Staphylococcus aureus [1] = test: Antibacterial activity against Staphylococcus aureus ATCC 29213 harboring FtsZ 64 mutation after 20 hrs; conditions: ATCC 29213, 20 h
# Outline: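 Broth microdilution MIC per CLSI guidelines, compounds dissolved in DMSO. Resistant mutants were selected by serial passage of ATCC 29213 in LB at 37 °C with shaking at 250 rpm. Each 20 h culture started at half the MIC, and the concentration was doubled at each transfer. Growth inhibition was read by eye, in duplicate.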
# Staphylococcus aureus [2] = test: Antibacterial activity against multidrug-resistant Staphylococcus aureus isolate 2895 by broth microdilution assay
# Outline: (§1)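 Broth microdilution MIC per CLSI guidelines against clinical MRSA isolates, for β-lactams and test compound alone and in combination. Compounds were dissolved in DMSO. Growth was read by eye, in duplicate. FIC index = FIC(compound) + FIC(drug); synergy defined as FIC index ≤0.5.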
# Staphylococcus aureus [3] = test: Antibacterial activity against multidrug-resistant Staphylococcus aureus isolate 1402 by broth microdilution assay; outline: as §1
# Staphylococcus aureus [4] = test: Antibacterial activity against multidrug-resistant Staphylococcus aureus isolate 2728 by broth microdilution assay; outline: as §1
# Staphylococcus aureus [5] = test: Antibacterial activity against multidrug-resistant Staphylococcus aureus isolate 2224 by broth microdilution assay; outline: as §1
# Staphylococcus aureus [6] = test: Antibacterial activity against multidrug-resistant Staphylococcus aureus isolate 2973 by broth microdilution assay; outline: as §1
# Staphylococcus aureus [7] = test: Synergistic antibacterial activity against multidrug-resistant Staphylococcus aureus isolate 2895 in presence of amoxicillin by broth microdilution assay
# Outline: (§2)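 CLSI broth microdilution on clinical MRSA isolates. MICs were measured for the β-lactam alone, the test agent alone and the two combined. Compounds were dissolved in DMSO, and growth inhibition was scored by eye. FIC index is the sum, over both agents, of MIC in combination divided by MIC alone. An FIC index ≤0.5 was taken as synergy.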
# Staphylococcus aureus [8] = test: Synergistic antibacterial activity against multidrug-resistant Staphylococcus aureus isolate 2728 in presence of amoxicillin by broth microdilution assay; outline: as §2
# Staphylococcus aureus [9] = test: Synergistic antibacterial activity against multidrug-resistant Staphylococcus aureus isolate 3580 in presence of amoxicillin by broth microdilution assay
# Staphylococcus aureus [10] = test: Synergistic antibacterial activity against multidrug-resistant Staphylococcus aureus isolate 3411 in presence of methicillin by broth microdilution assay
# Staphylococcus aureus [11] = test: Synergistic antibacterial activity against multidrug-resistant Staphylococcus aureus isolate 2919 in presence of methicillin by broth microdilution assay; outline: as §2
# Staphylococcus aureus [12] = test: Synergistic antibacterial activity against multidrug-resistant Staphylococcus aureus isolate 2728 in presence of methicillin by broth microdilution assay; outline: as §2
# Staphylococcus aureus [13] = test: Synergistic antibacterial activity against multidrug-resistant Staphylococcus aureus isolate 3580 in presence of methicillin by broth microdilution assay
# Staphylococcus aureus [14] = test: Synergistic antibacterial activity against multidrug-resistant Staphylococcus aureus isolate 256 in presence of cloxacillin by broth microdilution assay; outline: as §2
# Staphylococcus aureus [15] = test: Synergistic antibacterial activity against multidrug-resistant Staphylococcus aureus isolate 358 in presence of cloxacillin by broth microdilution assay
# Staphylococcus aureus [16] = test: Synergistic antibacterial activity against multidrug-resistant Staphylococcus aureus isolate 774 in presence of cloxacillin by broth microdilution assay
# Staphylococcus aureus [17] = test: Synergistic antibacterial activity against multidrug-resistant Staphylococcus aureus isolate 417 in presence of cefuroxime by broth microdilution assay
# Staphylococcus aureus [18] = test: Synergistic antibacterial activity against multidrug-resistant Staphylococcus aureus isolate 3332 in presence of cefuroxime by broth microdilution assay; outline: as §2
# Staphylococcus aureus [19] = test: Synergistic antibacterial activity against multidrug-resistant Staphylococcus aureus isolate 3411 in presence of cefuroxime by broth microdilution assay
# Staphylococcus aureus [20] = test: Synergistic antibacterial activity against multidrug-resistant Staphylococcus aureus isolate 2516 in presence of cefuroxime by broth microdilution assay; outline: as §2
# Staphylococcus aureus [21] = test: Synergistic antibacterial activity against multidrug-resistant Staphylococcus aureus isolate 2973 in presence of cefuroxime by broth microdilution assay; outline: as §2
# Staphylococcus aureus [22] = test: Synergistic antibacterial activity against multidrug-resistant Staphylococcus aureus isolate 231 in presence of meropenem by broth microdilution assay
# Outline: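 Clinical MRSA isolate panel; compound and β-lactam tested alone and in combination by CLSI broth microdilution, compounds dissolved in DMSO, growth inhibition scored by eye, run in duplicate. FIC index = FIC(compound) + FIC(drug), each the MIC in combination divided by the MIC alone; an index ≤ 0.5 was called synergy.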
# Staphylococcus aureus [23] = test: Synergistic antibacterial activity against multidrug-resistant Staphylococcus aureus isolate 3589 in presence of meropenem by broth microdilution assay
# Staphylococcus aureus [24] = test: Synergistic antibacterial activity against multidrug-resistant Staphylococcus aureus isolate 3332 in presence of meropenem by broth microdilution assay; outline: as §2
# Staphylococcus aureus [25] = test: Synergistic antibacterial activity against multidrug-resistant Staphylococcus aureus isolate 2490 assessed as fractional Inhibitory concentration index in presence of amoxicillin by broth microdilution assay
# Outline: (§3)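 CLSI broth microdilution run on clinical MRSA isolates with each β-lactam alone, the test agent alone, and the two combined; agents dissolved in DMSO. Growth inhibition was read by eye. FIC index = FIC(compound) + FIC(β-lactam), where each FIC is the MIC in combination divided by the MIC alone. An index ≤0.5 was taken as synergy.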
# Staphylococcus aureus [26] = test: Synergistic antibacterial activity against multidrug-resistant Staphylococcus aureus isolate 417 assessed as fractional Inhibitory concentration index in presence of amoxicillin by broth microdilution assay
# Staphylococcus aureus [27] = test: Synergistic antibacterial activity against multidrug-resistant Staphylococcus aureus isolate 3332 assessed as fractional Inhibitory concentration index in presence of amoxicillin by broth microdilution assay
# Staphylococcus aureus [28] = test: Synergistic antibacterial activity against multidrug-resistant Staphylococcus aureus isolate 1749 assessed as fractional Inhibitory concentration index in presence of amoxicillin by broth microdilution assay; outline: as §3
# Staphylococcus aureus [29] = test: Synergistic antibacterial activity against multidrug-resistant Staphylococcus aureus isolate 256 assessed as fractional Inhibitory concentration index in presence of methicillin by broth microdilution assay
# Staphylococcus aureus [30] = test: Synergistic antibacterial activity against multidrug-resistant Staphylococcus aureus isolate 757 assessed as fractional Inhibitory concentration index in presence of methicillin by broth microdilution assay
# Staphylococcus aureus [31] = test: Synergistic antibacterial activity against multidrug-resistant Staphylococcus aureus isolate 200 assessed as fractional Inhibitory concentration index in presence of methicillin by broth microdilution assay
# Staphylococcus aureus [32] = test: Synergistic antibacterial activity against multidrug-resistant Staphylococcus aureus isolate 254 assessed as fractional Inhibitory concentration index in presence of cloxacillin by broth microdilution assay
# Staphylococcus aureus [33] = test: Synergistic antibacterial activity against multidrug-resistant Staphylococcus aureus isolate 1749 assessed as fractional Inhibitory concentration index in presence of cloxacillin by broth microdilution assay; outline: as §3
# Staphylococcus aureus [34] = test: Synergistic antibacterial activity against multidrug-resistant Staphylococcus aureus isolate 3580 assessed as fractional Inhibitory concentration index in presence of cloxacillin by broth microdilution assay
# Staphylococcus aureus [35] = test: Synergistic antibacterial activity against multidrug-resistant Staphylococcus aureus isolate 2901 assessed as fractional Inhibitory concentration index in presence of meropenem by broth microdilution assay
# Staphylococcus aureus [36] = test: Synergistic antibacterial activity against multidrug-resistant Staphylococcus aureus isolate 757 assessed as fractional Inhibitory concentration index in presence of meropenem by broth microdilution assay
# Staphylococcus aureus [37] = test: Synergistic antibacterial activity against multidrug-resistant Staphylococcus aureus isolate 85 assessed as fractional Inhibitory concentration index in presence of meropenem by broth microdilution assay
compound,measurement,setting,value
CCCCCCCCCNc1ccc(F)c(C(N)=O)c1F,MIC,Staphylococcus aureus [1],64 µg/mL
same,MIC,Staphylococcus aureus [2],16 µg/mL
same,MIC,Staphylococcus aureus [3],4 µg/mL
same,MIC,Staphylococcus aureus [4],128 µg/mL
same,MIC,Staphylococcus aureus [5],1020 µg/mL
same,MIC,Staphylococcus aureus [6],128 µg/mL
same,MIC,Staphylococcus aureus [7],16 µg/mL
same,MIC,Staphylococcus aureus [8],8 µg/mL
same,MIC,Staphylococcus aureus [9],8 µg/mL
same,MIC,Staphylococcus aureus [10],2 µg/mL
same,MIC,Staphylococcus aureus [11],4 µg/mL
same,MIC,Staphylococcus aureus [12],4 µg/mL
same,MIC,Staphylococcus aureus [13],2 µg/mL
same,MIC,Staphylococcus aureus [14],1 µg/mL
same,MIC,Staphylococcus aureus [15],1 µg/mL
same,MIC,Staphylococcus aureus [16],1 µg/mL
same,MIC,Staphylococcus aureus [17],2 µg/mL
same,MIC,Staphylococcus aureus [18],2 µg/mL
same,MIC,Staphylococcus aureus [19],2 µg/mL
same,MIC,Staphylococcus aureus [20],2 µg/mL
same,MIC,Staphylococcus aureus [21],4 µg/mL
same,MIC,Staphylococcus aureus [22],4 µg/mL
same,MIC,Staphylococcus aureus [23],4 µg/mL
same,MIC,Staphylococcus aureus [24],4 µg/mL
same,fractional inhibitory concentration index (FICI),Staphylococcus aureus [25],0.6
same,fractional inhibitory concentration index (FICI),Staphylococcus aureus [26],0.3
same,fractional inhibitory concentration index (FICI),Staphylococcus aureus [27],0.6
same,fractional inhibitory concentration index (FICI),Staphylococcus aureus [28],1
same,fractional inhibitory concentration index (FICI),Staphylococcus aureus [29],0
same,fractional inhibitory concentration index (FICI),Staphylococcus aureus [30],0.1
same,fractional inhibitory concentration index (FICI),Staphylococcus aureus [31],0.3
same,fractional inhibitory concentration index (FICI),Staphylococcus aureus [32],0.2
same,fractional inhibitory concentration index (FICI),Staphylococcus aureus [33],1.3
same,fractional inhibitory concentration index (FICI),Staphylococcus aureus [34],0.5
same,fractional inhibitory concentration index (FICI),Staphylococcus aureus [35],4
same,fractional inhibitory concentration index (FICI),Staphylococcus aureus [36],4.1
same,fractional inhibitory concentration index (FICI),Staphylococcus aureus [37],4
